Reference: ChEMBL document CHEMBL1157743, “Mitotic arrest induced by a novel family of DNA topoisomerase II inhibitors” (J Med Chem, 2010)
Values belong to the compound of their own block, whether it stands above or below them. Calls of active or inactive are those of the source. The rule behind the calls is not given here.

Assays:
HBL-100 [1] = assay: Antiproliferative activity against human HBL100 cells after 48 hrs by SRB assay; type: functional; conditions: HBL-100, 48 h
How it was run: (§1)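 Human solid tumor lines and three immortalized nontumor lines in culture, exposed to the test agent. Read-out is growth inhibition, reported as GI50 (μM).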

SW1573 [2] = assay: Antiproliferative activity against human SW1573 cells after 48 hrs by SRB assay; type: functional; conditions: SW1573, 48 h; how it was run: as §1
T47D [3] = assay: Cell cycle arrest in human T47D cells assessed as accumulation of cells in G2/M phase after 24 hrs by flow cytometry; type: functional, cell-based
How it was run: (§2)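 Flow cytometry of DNA content, giving the G0/G1, S, G2/M and sub-G1 fractions. Cells treated for 24 h at three doses alongside untreated controls. Values are means of at least two experiments.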

HeLa [4] = assay: Induction of DNA damage in human HeLa cells assessed as expression of cyclin B1 uM after 24 hrs by immunoblotting; type: functional, cell-based
How it was run: (§3)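 HeLa cells exposed at 7.5 μM, sampled at 3, 6, 12 and 24 h. Protein extracts probed by Western blot for phospho-Chk2, phospho-H2AX and cyclin B1. Phospho-histone H3 Ser10 detected with a phospho-specific antibody. Includes a positive-control lane.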

T47D [5] = assay: Induction of apoptosis in human T47D cells assessed as early apoptotic cells at 8 uM after 24 hrs by annexin V/Pi staining technique; type: functional
[6] = Antiproliferative activity against human MCF10A cells after 48 hrs by SRB assay; type: cell-based, MCF-10A; how it was run: as §1
HBL-100 [7] = assay: Cell cycle arrest in human HBL100 cells assessed as accumulation of cells in G2/M phase after 24 hrs by flow cytometry; type: functional, cell-based; how it was run: as §2
HBL-100 [8] = assay: Induction of apoptosis in human HBL100 cells assessed as early apoptotic cells at 2 uM after 24 hrs by annexin V/Pi staining technique; type: functional
HBL-100 [9] = assay: Induction of apoptosis in human HBL100 cells assessed as early apoptotic cells at 4 uM after 24 hrs by annexin V/Pi staining technique; type: functional
HeLa [10] = assay: Cell cycle arrest in human HeLa cells assessed as accumulation of cells in G2/M phase after 24 hrs by flow cytometry; type: functional, cell-based; how it was run: as §2
WiDr [11] = assay: Cell cycle arrest in human WiDr cells assessed as accumulation of cells in G2/M phase after 24 hrs by flow cytometry; type: functional, cell-based; how it was run: as §2
[12] = molecular target: DNA topoisomerase 2-alpha (Homo sapiens) (UniProt P11388); assay: Inhibition of human topoisomerase 2 alpha assessed as inhibition of relaxation of Rel plasmid pHOT1 at 100 uM after 30 to 60 mins by gel electrophoresis relative to control
Sequence of DNA topoisomerase 2-alpha (Homo sapiens) (P11388 whole entry): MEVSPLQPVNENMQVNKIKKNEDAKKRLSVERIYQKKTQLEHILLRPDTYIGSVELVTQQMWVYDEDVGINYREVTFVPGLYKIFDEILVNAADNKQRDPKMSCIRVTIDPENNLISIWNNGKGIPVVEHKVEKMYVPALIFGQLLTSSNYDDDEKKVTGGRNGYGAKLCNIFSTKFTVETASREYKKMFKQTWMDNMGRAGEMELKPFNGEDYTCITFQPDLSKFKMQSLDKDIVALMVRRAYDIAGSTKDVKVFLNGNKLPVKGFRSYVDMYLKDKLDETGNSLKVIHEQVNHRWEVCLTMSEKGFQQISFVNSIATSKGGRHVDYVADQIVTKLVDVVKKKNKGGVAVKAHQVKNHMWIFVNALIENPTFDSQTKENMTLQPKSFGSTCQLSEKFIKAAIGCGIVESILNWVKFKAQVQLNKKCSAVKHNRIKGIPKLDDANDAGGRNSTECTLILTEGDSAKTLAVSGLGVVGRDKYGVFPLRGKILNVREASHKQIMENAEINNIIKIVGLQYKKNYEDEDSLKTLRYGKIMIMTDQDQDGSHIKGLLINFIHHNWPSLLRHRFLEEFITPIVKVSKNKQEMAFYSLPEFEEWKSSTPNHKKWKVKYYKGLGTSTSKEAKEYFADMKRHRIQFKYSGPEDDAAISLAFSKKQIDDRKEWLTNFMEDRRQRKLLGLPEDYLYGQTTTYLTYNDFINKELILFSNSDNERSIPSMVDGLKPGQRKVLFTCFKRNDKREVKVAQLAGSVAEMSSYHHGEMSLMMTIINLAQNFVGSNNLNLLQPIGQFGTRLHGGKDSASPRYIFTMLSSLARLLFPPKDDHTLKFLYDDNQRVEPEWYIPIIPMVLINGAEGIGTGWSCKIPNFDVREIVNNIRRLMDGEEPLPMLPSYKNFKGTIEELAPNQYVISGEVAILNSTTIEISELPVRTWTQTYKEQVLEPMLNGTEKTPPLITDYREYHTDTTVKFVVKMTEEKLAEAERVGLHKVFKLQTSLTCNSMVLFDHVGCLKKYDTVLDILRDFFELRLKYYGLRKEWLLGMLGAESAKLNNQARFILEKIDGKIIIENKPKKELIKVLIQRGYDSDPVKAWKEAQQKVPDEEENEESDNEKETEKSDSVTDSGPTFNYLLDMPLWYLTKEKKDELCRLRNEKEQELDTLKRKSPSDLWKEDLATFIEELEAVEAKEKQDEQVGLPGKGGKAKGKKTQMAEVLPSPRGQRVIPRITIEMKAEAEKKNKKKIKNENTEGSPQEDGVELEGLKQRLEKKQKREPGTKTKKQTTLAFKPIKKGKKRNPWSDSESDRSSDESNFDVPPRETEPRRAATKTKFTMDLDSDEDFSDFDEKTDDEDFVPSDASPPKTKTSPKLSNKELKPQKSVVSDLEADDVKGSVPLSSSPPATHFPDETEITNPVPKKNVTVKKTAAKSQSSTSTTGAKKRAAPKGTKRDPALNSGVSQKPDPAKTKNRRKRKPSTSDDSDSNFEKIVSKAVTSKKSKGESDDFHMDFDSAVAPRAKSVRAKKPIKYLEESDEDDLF
How it was run: (§4)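 Purified TOP2 incubated with negatively supercoiled plasmid pHOT1. Supercoiled, nicked and relaxed topoisomers separated by agarose gel electrophoresis. Compared with lanes without enzyme and with enzyme alone.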

SW1573 [13] = assay: Cell cycle arrest in human SW1573 cells assessed as accumulation of cells in G2/M phase after 24 hrs by flow cytometry; type: functional, cell-based; how it was run: as §2
HBL-100 [14] = assay: Induction of apoptosis in human HBL100 cells assessed as late apoptotic cells at 4 uM after 24 hrs by annexin V/Pi staining technique; type: functional
[15] = test system: hTERT-HPNE (Homo sapiens); assay: Antiproliferative activity against hTERT-HPNE cells after 48 hrs by SRB assay
T47D [16] = assay: Antiproliferative activity against human T47D cells after 48 hrs by SRB assay; type: functional; how it was run: as §1
WiDr [17] = assay: Induction of apoptosis in human WiDr cells assessed as late apoptotic cells at 6 uM after 24 hrs by annexin V/Pi staining technique; type: functional
WiDr [18] = assay: Induction of apoptosis in human WiDr cells assessed as early apoptotic cells at 8 uM after 24 hrs by annexin V/Pi staining technique; type: functional
WiDr [19] = assay: Induction of apoptosis in human WiDr cells assessed as early apoptotic cells at 6 uM after 24 hrs by annexin V/Pi staining technique; type: functional
HeLa [20] = assay: Induction of apoptosis in human HeLa cells assessed as late apoptotic cells at 6 uM after 24 hrs by annexin V/Pi staining technique; type: functional
[21] = Antiproliferative activity against human HS27 cells after 48 hrs by SRB assay; type: cell-based; how it was run: as §1
[22] = molecular target: DNA topoisomerase 2-alpha (Homo sapiens) (UniProt P11388); assay: Inhibition of human topoisomerase 2 alpha assessed as inhibition of decatenation of KDNA at 100 uM after 30 to 60 mins by gel electrophoresis with ethidium bromide relative to control
How it was run: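 Decatenation assay: purified TOP2 incubated with kinetoplast DNA. Released minicircles (nicked, supercoiled and relaxed forms) resolved by agarose gel electrophoresis. Compared with lanes without enzyme and with enzyme alone, plus reference TOP2 inhibitors.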

T47D [23] = assay: Induction of apoptosis in human T47D cells assessed as late apoptotic cells at 8 uM after 24 hrs by annexin V/Pi staining technique; type: functional
[24] = molecular target: DNA topoisomerase 2-alpha (Homo sapiens) (UniProt P11388); assay: Inhibition of human topoisomerase 2 alpha assessed as inhibition of relaxation of NcK plasmid pHOT1 at 100 uM after 30 to 60 mins by gel electrophoresis relative to control; how it was run: as §4
HeLa [25] = assay: Induction of DNA damage in human HeLa cells assessed as phosphorylation of H2AX at 7.5 uM after 24 hrs by immunoblotting; type: functional, cell-based; how it was run: as §3
WiDr [26] = assay: Antiproliferative activity against human WiDr cells after 48 hrs by SRB assay; type: functional; how it was run: as §1
HeLa [27] = assay: Induction of apoptosis in human HeLa cells assessed as early apoptotic cells at 8 uM after 24 hrs by annexin V/Pi staining technique; type: functional
HeLa [28] = assay: Induction of apoptosis in human HeLa cells assessed as late apoptotic cells at 8 uM after 24 hrs by annexin V/Pi staining technique; type: functional
[29] = molecular target: DNA topoisomerase 2-alpha (Homo sapiens) (UniProt P11388); assay: Inhibition of human topoisomerase 2 alpha assessed as inhibition of relaxation of SC plasmid pHOT1 at 100 uM after 30 to 60 mins by gel electrophoresis relative to control; how it was run: as §4
HeLa [30] = assay: Induction of DNA damage in human HeLa cells assessed as phosphorylation of ChK2 at 7.5 uM after 24 hrs by immunoblotting; type: functional, cell-based; how it was run: as §3
WiDr [31] = assay: Induction of apoptosis in human WiDr cells assessed as late apoptotic cells at 8 uM after 24 hrs by annexin V/Pi staining technique; type: functional
T47D [32] = assay: Induction of apoptosis in human T47D cells assessed as early apoptotic cells at 6 uM after 24 hrs by annexin V/Pi staining technique; type: functional
HeLa [33] = assay: Antiproliferative activity against human HeLa cells after 48 hrs by SRB assay; type: functional; how it was run: as §1
HBL-100 [34] = assay: Induction of apoptosis in human HBL100 cells assessed as late apoptotic cells at 2 uM after 24 hrs by annexin V/Pi staining technique; type: functional
[35] = molecular target: DNA topoisomerase 2-alpha (Homo sapiens) (UniProt P11388); assay: Inhibition of human topoisomerase 2 alpha assessed as inhibition of formation of Lin form of plasmid pHOT1 at 100 uM after 30 to 60 mins by gel electrophoresis inthe presence of exsess of ethidium bromide relative to control
How it was run: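 Cleavage-complex assay: purified TOP2 incubated with plasmid pHOT1. Agarose gel electrophoresis detects the linear (Lin) DNA form produced by trapped enzyme-cut intermediates.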

HeLa [36] = assay: Induction of apoptosis in human HeLa cells assessed as early apoptotic cells at 6 uM after 24 hrs by annexin V/Pi staining technique; type: functional
T47D [37] = assay: Induction of apoptosis in human T47D cells assessed as late apoptotic cells at 6 uM after 24 hrs by annexin V/Pi staining technique; type: functional

GI50 (SW1573 [2]): 2600 nM
Compound: COC(=O)C#CC(CCc1ccccc1)O/C=C/C(=O)OC (stereo unspecified)
GI50 (HBL-100 [1]): 2600 nM

GI50 (SW1573 [2]): 3200 nM
Compound: Cc1ccc(S(=O)(=O)C#CC(O/C=C/S(=O)(=O)c2ccc(C)cc2)C(C)C)cc1 (stereo unspecified)
GI50 (HBL-100 [1]): 3800 nM

GI50 (SW1573 [2]): 960 nM
Compound: CCOC(=O)C#CC(O/C=C/C(=O)OC)C(C)C (stereo unspecified)
GI50 (HBL-100 [1]): 880 nM

GI50 (SW1573 [2]): > 100000 nM
Compound: CCCCCCC(C#CC(=O)O)O/C=C/C(=O)OC (stereo unspecified)
GI50 (HBL-100 [1]): > 100000 nM

GI50 (SW1573 [2]): 31000 nM
Compound: C#CC(O/C=C/C(=O)OC)c1ccccc1 (stereo unspecified)
GI50 (HBL-100 [1]): 26000 nM

GI50 (SW1573 [2]): 2200 nM
Compound: COC(=O)C#CC(C[C@@H](C)CCC=C(C)C)O/C=C/C(=O)OC (stereo partly specified)
GI50 (HBL-100 [1]): 3100 nM

GI50 (SW1573 [2]): 4800 nM
Compound: CC(C)C(C#CC(=O)OC(C)(C)C)O/C=C/C(=O)OC(C)(C)C (stereo unspecified)
GI50 (HBL-100 [1]): 3000 nM

GI50 (SW1573 [2]): 3000 nM
Compound: COC(=O)C#CC(O/C=C/C(=O)OC)C(C)(C)C (stereo unspecified)
GI50 (HBL-100 [1]): 1800 nM

GI50 (SW1573 [2]): 2800 nM
Compound: CCOC(=O)C#CC(O/C=C/C(=O)OCC)C(C)C (stereo unspecified)
GI50 (HBL-100 [1]): 3000 nM

GI50 (SW1573 [2]): 3300 nM
Compound: CCCCCCC(C#CC(=O)OC)O/C=C/C(=O)OC (stereo unspecified)
GI50 (HBL-100 [1]): 2500 nM

Activity [12]: Active
GI50 (T47D [16]): 3800 nM
Activity [22]: Active
Activity [24]: Active
Activity [29]: Active
GI50 (HeLa [33]): 2800 nM
Activity [35]: inactive
GI50 (SW1573 [2]): 240 nM
Compound: CCCCC(C#CC(=O)OC)O/C=C/C(=O)OC (stereo unspecified)
Activity (T47D [3]): Dose-dependent effect
Activity (HeLa [4]): inactive
Activity (T47D [5]): 11%
GI50 at 48 h [6]: 34000 nM
GI50 (HBL-100 [1]): 250 nM
Activity (HBL-100 [7]): Dose-dependent effect
Activity (HBL-100 [8]): 6.7%
Activity (HBL-100 [9]): 5.3%
Activity (HeLa [10]): Dose-dependent effect
Activity (WiDr [11]): Dose-dependent effect
Activity (SW1573 [13]): Dose-dependent effect
Activity (HBL-100 [14]): 12%
GI50 at 48 h [15]: 1300 nM
Activity (WiDr [17]): 21%
Activity (WiDr [18]): 11%
Activity (WiDr [19]): 12%
Activity (HeLa [20]): 9%
GI50 at 48 h [21]: 1900 nM
Activity (T47D [23]): 19%
Activity (HeLa [25]): inactive
GI50 (WiDr [26]): 3100 nM
Activity (HeLa [27]): 10%
Activity (HeLa [28]): 11%
Activity (HeLa [30]): inactive
Activity (WiDr [31]): 28%
Activity (T47D [32]): 12%
Activity (HBL-100 [34]): 12%
Activity (HeLa [36]): 8.7%
Activity (T47D [37]): 24%

GI50 (SW1573 [2]): 2000 nM
Compound: CCCCCCCCCCC(C#CC(=O)OC)O/C=C/C(=O)OC (stereo unspecified)
GI50 (HBL-100 [1]): 2200 nM

GI50 (SW1573 [2]): > 100000 nM
Compound: C#CCO/C=C/C(=O)OC
GI50 (HBL-100 [1]): > 100000 nM
